The results in this text go back to ChEMBL document CHEMBL3351969, “Chalcone based azacarboline analogues as novel antitubulin agents: design, synthesis, biological evaluation and molecular modelling studies” (Eur J Med Chem, 2014).

Holding throughout (type): functional
One experiment concerns A549. The experiment in a line: Cytotoxicity against human A549 cells assessed as growth inhibition at 50 uM after 48 hrs by sulforhodamine B assay. As to conditions: for inhibition of growth at 50 µM: A549, 48 h, read-out: GI. Summed up:
(§1)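 Single-point SRB screen at 50 µM. Cells were seeded and grown 24 h at 37°C in a CO2 incubator, then exposed to compound in complete medium for 48 h. Cells were fixed with 50% TCA for 1 h at 4°C, water-washed, and stained with 0.4% SRB in 1% acetic acid for 30 min. After 1% TCA washes, dye was dissolved in Tris-HCl (0.01 M, pH 10.4) and OD read at 540 nm.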

For the next experiment, the system named is THP-1. As to the kind of experiment: Cytotoxicity against human THP1 cells assessed as growth inhibition at 50 uM after 48 hrs by sulforhodamine B assay. As to conditions: for inhibition of growth at 50 µM: THP-1, 48 h, read-out: GI. Put shortly: as §1
A general note: The SRB assay estimates cell density from bound dye.

The next experiment relates to COLO 205. The experiment in a line: Cytotoxicity against human COLO205 cells assessed as growth inhibition at 50 uM after 48 hrs by sulforhodamine B assay. As to conditions: for inhibition of growth at 50 µM: COLO 205, 48 h, read-out: GI. Summed up: as §1
A short description of experiment [1]: (§2) Cytotoxicity against human HCT116 cells assessed as growth inhibition at 50 uM after 48 hrs by sulforhodamine B assay. The settings on record: HCT-116, 48 h, read-out: GI. Summed up: as §1
The test system of the next experiment is HCT-116. Described as §2. Summed up:
as §1

Active and inactive are the calls of the source. No cut-off for these calls is given here.

`CC(=O)n1c2ccccc2c2cc(-c3ccc(Cl)cc3)nnc21`: the “growth inhibition (GI)” value with A549 is “inactive”. The inhibition of growth at 50 µM with THP-1 is 39%; in the experiment with COLO 205, 35%; in experiment [1] it was 35%.
On to `CC(=O)n1c2cccc(Br)c2c2cc(-c3ccccc3)nnc21`, for which the “growth inhibition (GI)” value in the experiment with A549, in the experiment on COLO 205 and in the experiment with HCT-116 was “inactive” in each case. For the same compound, the inhibition of growth at 50 µM in the experiment on THP-1 is 27%.
For `COc1ccc(-c2cc3c4c(I)cccc4n(C(C)=O)c3nn2)cc1OC`, the inhibition of growth at 50 µM was determined as 11% with A549, 33% in the experiment with THP-1, 14% in the experiment on COLO 205 and 13% in experiment [1].
In the case of `CC(=O)n1c2cccc(I)c2c2cc(-c3ccc([N+](=O)[O-])cc3)nnc21`, the “growth inhibition (GI)” value in the experiment with A549, in the experiment with THP-1, in the experiment on COLO 205 and in the experiment with HCT-116 was “inactive” in each case.
On to `CC(=O)n1c2cccc(I)c2c2cc(-c3ccc(Cl)cc3)nnc21`, for which the “growth inhibition (GI)” value in the experiment with A549, with THP-1, with COLO 205 and with HCT-116 was “inactive” in each case.
For the compound `CC(=O)n1c2cc(Br)cc(Br)c2c2cc(-c3ccccc3)nnc21`, the “growth inhibition (GI)” value in the experiment with A549, in the experiment with COLO 205 and with HCT-116 was “inactive” in each case. Besides, the inhibition of growth at 50 µM in the experiment on THP-1 was determined as 21%.
Turning to `CC(=O)n1c2cc(Br)cc(Br)c2c2cc(-c3cccc4ccccc34)nnc21`, the “growth inhibition (GI)” value in the experiment on A549, in the experiment with COLO 205 and in the experiment with HCT-116 was “inactive” each time. Moreover, the inhibition of growth at 50 µM in the experiment with THP-1 was 24%.
`COc1cc(-c2cc3c4c(Br)cccc4n(C(C)=O)c3nn2)cc(OC)c1OC`: the inhibition of growth at 50 µM in the experiment on A549 stood at 17%; in the experiment on THP-1, 59%; in the experiment with COLO 205, 36%; in experiment [1], 43%.
On to `CC(=O)n1c2cccc(I)c2c2cc(-c3ccc4ccccc4c3)nnc21`, for which the “growth inhibition (GI)” value with A549, with COLO 205 and with HCT-116 was “inactive” throughout. Besides, the inhibition of growth at 50 µM in the experiment with THP-1 stood at 25%.
Regarding `CC(=O)Nc1ccccc1-c1cc2c3ccccc3n(C(C)=O)c2nn1`, in the experiment on A549, the “growth inhibition (GI)” value was “inactive”. Besides, the inhibition of growth at 50 µM in the experiment with THP-1 is 51%; in the experiment with COLO 205, 50%; in experiment [1], 49%.
Take `CC(=O)n1c2cccc(I)c2c2cc(-c3ccccc3)nnc21`: the “growth inhibition (GI)” value in the experiment on A549, in the experiment with COLO 205 and with HCT-116 was “inactive” each time. In the experiment with THP-1, the inhibition of growth at 50 µM is 20%.
Turning to `CC(=O)n1c2cccc(I)c2c2cc(-c3cccc4ccccc34)nnc21`, the “growth inhibition (GI)” value in the experiment on A549, in the experiment on COLO 205 and with HCT-116 was “inactive” throughout. Also, the inhibition of growth at 50 µM with THP-1 turned out to be 29%.
Regarding `CC(=O)n1c2cc(Br)cc(Br)c2c2cc(-c3ccc(F)cc3)nnc21`, the “growth inhibition (GI)” value with A549, in the experiment with THP-1, with COLO 205 and with HCT-116 was “inactive” throughout.
In the case of `CC(=O)n1c2cccc(Br)c2c2cc(-c3ccc(Br)cc3)nnc21`, the “growth inhibition (GI)” value in the experiment on A549, in the experiment on THP-1, in the experiment on COLO 205 and with HCT-116 was “inactive” in each case.
For `CC(=O)n1c2ccccc2c2cc(-c3ccc(Br)cc3)nnc21`, the “growth inhibition (GI)” value in the experiment with A549 was “inactive”. Besides, the figures for the inhibition of growth at 50 µM (in the experiment with THP-1; with COLO 205; in experiment [1]) were 25%, 20% and 24%, respectively.
Take `CC(=O)n1c2cccc(Cl)c2c2cc(-c3ccc[nH]3)nnc21`: the inhibition of growth at 50 µM with A549 is 16%; in the experiment with THP-1 it was 53%; in the experiment on COLO 205 it was 34%; in experiment [1], 37%.
With `CC(=O)n1c2cccc(Br)c2c2cc(-c3ccc(Cl)cc3)nnc21`, the “growth inhibition (GI)” value with A549, with THP-1, in the experiment with COLO 205 and in the experiment with HCT-116 was “inactive” throughout.
Regarding `CC(=O)n1c2cc(Br)cc(Br)c2c2cc(-c3ccc(Br)cc3)nnc21`, the “growth inhibition (GI)” value in the experiment on A549, with THP-1, in the experiment on COLO 205 and in the experiment on HCT-116 was “inactive” each time.
With `CC(=O)n1c2cccc(Cl)c2c2cc(-c3ccc(Cl)cc3)nnc21`, the inhibition of growth at 50 µM in the experiment with A549 came out at 5%; in the experiment on THP-1 it was 19%; with COLO 205 it was 12%; in experiment [1], 17%.
As to `CC(=O)n1c2cccc(Cl)c2c2cc(-c3ccc([N+](=O)[O-])cc3)nnc21`, the “growth inhibition (GI)” value with A549, in the experiment with COLO 205 and in the experiment with HCT-116 was “inactive” throughout. Besides, in the experiment with THP-1, the inhibition of growth at 50 µM was determined as 14%.
With `CC(=O)n1c2ccccc2c2cc(-c3ccc([N+](=O)[O-])cc3)nnc21`, the “growth inhibition (GI)” value with A549 was “inactive”. Besides, the inhibition of growth at 50 µM in the experiment with THP-1 amounted to 19%; with COLO 205 it was 17%; in experiment [1], 19%.
On to `CC(=O)n1c2cccc(Cl)c2c2cc(-c3ccccc3)nnc21`, for which the “growth inhibition (GI)” value with A549 is “inactive”. Also, the values for the inhibition of growth at 50 µM (with THP-1; in the experiment with COLO 205; in experiment [1]) were 50%, 22% and 29%, respectively.
`CC(=O)n1c2cccc(Br)c2c2cc(-c3cccc4ccccc34)nnc21`: the inhibition of growth at 50 µM came out at 9% in the experiment on A549, 44% in the experiment on THP-1, 12% in the experiment with COLO 205 and 18% in experiment [1].
With `CC(=O)n1c2ccccc2c2cc(-c3ccc(F)cc3)nnc21`, the “growth inhibition (GI)” value with A549 is “inactive”. Further, the results for the inhibition of growth at 50 µM (in the experiment on THP-1; with COLO 205; in experiment [1]) were 42%, 40% and 36%, respectively.
In the case of `CC(=O)n1c2cccc(Cl)c2c2cc(-c3ccc(Br)cc3)nnc21`, the “growth inhibition (GI)” value in the experiment on A549 and in the experiment with HCT-116 was “inactive” each time. In addition, the figures for the inhibition of growth at 50 µM with THP-1 and in the experiment on COLO 205 were 15% and 10%, respectively.
On to `CC(=O)n1c2cc(Br)cc(Br)c2c2cc(-c3ccc4ccccc4c3)nnc21`, for which the “growth inhibition (GI)” value in the experiment with A549, with COLO 205 and with HCT-116 was “inactive” each time. Further, the inhibition of growth at 50 µM in the experiment on THP-1 was 26%.
With `COc1ccc(-c2cc3c4c(I)cccc4n(C(C)=O)c3nn2)cc1`, the “growth inhibition (GI)” value in the experiment with A549 and with HCT-116 was “inactive” throughout. Also, the inhibition of growth at 50 µM in the experiment on THP-1 was determined as 22%; in the experiment on COLO 205, 9%.
For the compound `COc1ccc(-c2cc3c4c(Br)cccc4n(C(C)=O)c3nn2)cc1`, the inhibition of growth at 50 µM in the experiment on A549 came to 7%; in the experiment with THP-1, 35%; with COLO 205, 10%; in experiment [1], 17%.
As for `COc1ccc(-c2cc3c4c(Br)cccc4n(C(C)=O)c3nn2)cc1OC`, the inhibition of growth at 50 µM was 11% in the experiment on A549, 51% in the experiment with THP-1, 21% in the experiment on COLO 205 and 23% in experiment [1].
For `CC(=O)n1c2cccc(Br)c2c2cc(-c3ccc4ccccc4c3)nnc21` the same measures were 8%, 40%, 14% and 18%.
Regarding `CC(=O)Nc1cccc(-c2cc3c4ccccc4n(C(C)=O)c3nn2)c1`, in the experiment on A549, the “growth inhibition (GI)” value was “inactive”. Moreover, the inhibition of growth at 50 µM with THP-1 is 49%; with COLO 205, 47%; in experiment [1], 48%.
For `COc1cc(-c2cc3c4c(I)cccc4n(C(C)=O)c3nn2)cc(OC)c1OC`, the inhibition of growth at 50 µM with A549 came out at 19%; with THP-1, 40%; in the experiment with COLO 205, 24%; in experiment [1], 23%.
Take `CC(=O)n1c2cccc(Br)c2c2cc(-c3ccc([N+](=O)[O-])cc3)nnc21`: the “growth inhibition (GI)” value in the experiment with A549, in the experiment on THP-1, in the experiment on COLO 205 and in the experiment with HCT-116 was “inactive” each time.
As for `CC(=O)n1c2cccc(I)c2c2cc(-c3ccc(Br)cc3)nnc21`, the “growth inhibition (GI)” value in the experiment on A549, with THP-1, with COLO 205 and in the experiment on HCT-116 was “inactive” each time.
